Key:
[1] = target: Mitogen-activated protein kinase 1 (Homo sapiens) (UniProt P28482); experiment: Inhibition of human recombinant Erk2 at 15 nM related to control ULK1
[2] = target: MAP kinase-activated protein kinase 3 (Homo sapiens) (UniProt Q16644); experiment: Inhibition of human recombinant MAPKAPK3 at 15 nM in presence of ATP by radiometric assay relative to control
[3] = target: T1, cAMP-dependent protein kinase catalytic subunit PRKX (Homo sapiens) (UniProt P51817); experiment: Inhibition of human recombinant PRKX at 15 nM in presence of ATP by radiometric assay relative to control
T1 sequence (whole entry): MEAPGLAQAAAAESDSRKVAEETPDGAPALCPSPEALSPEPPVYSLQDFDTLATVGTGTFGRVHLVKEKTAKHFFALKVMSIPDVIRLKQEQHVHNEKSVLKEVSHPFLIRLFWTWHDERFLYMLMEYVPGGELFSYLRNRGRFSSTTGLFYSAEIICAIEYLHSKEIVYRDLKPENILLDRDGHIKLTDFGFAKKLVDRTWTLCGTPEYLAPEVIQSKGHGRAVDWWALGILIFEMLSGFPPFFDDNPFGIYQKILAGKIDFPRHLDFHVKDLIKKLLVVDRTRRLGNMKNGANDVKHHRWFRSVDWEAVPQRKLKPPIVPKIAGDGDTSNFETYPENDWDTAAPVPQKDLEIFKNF

[4] = target: T2, Muscle, skeletal receptor tyrosine-protein kinase (Homo sapiens) (UniProt O15146); experiment: Inhibition of human recombinant MUSK at 15 nM related to control ULK1
T2 sequence (whole entry): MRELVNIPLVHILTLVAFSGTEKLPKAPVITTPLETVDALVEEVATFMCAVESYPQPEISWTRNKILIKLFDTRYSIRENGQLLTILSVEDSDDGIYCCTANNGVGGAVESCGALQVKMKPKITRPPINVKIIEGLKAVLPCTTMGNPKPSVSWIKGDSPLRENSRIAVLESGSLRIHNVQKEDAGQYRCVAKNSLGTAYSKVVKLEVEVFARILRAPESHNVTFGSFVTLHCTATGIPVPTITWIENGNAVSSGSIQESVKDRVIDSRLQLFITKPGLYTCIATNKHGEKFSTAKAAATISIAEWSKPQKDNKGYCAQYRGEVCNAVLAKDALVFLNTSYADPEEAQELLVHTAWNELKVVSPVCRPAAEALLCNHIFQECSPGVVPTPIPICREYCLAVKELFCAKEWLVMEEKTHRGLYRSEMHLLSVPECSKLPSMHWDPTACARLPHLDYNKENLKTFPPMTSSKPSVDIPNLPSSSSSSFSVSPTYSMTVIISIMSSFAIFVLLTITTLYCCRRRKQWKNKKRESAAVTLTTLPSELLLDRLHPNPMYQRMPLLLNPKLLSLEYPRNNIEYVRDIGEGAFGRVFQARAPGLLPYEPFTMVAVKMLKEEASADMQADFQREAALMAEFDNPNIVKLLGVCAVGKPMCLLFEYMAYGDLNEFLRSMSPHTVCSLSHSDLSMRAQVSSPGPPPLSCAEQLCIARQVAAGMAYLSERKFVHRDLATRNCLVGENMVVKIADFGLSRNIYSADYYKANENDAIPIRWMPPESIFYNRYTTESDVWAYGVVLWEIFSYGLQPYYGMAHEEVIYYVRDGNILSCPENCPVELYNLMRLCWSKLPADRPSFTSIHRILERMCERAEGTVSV

[5] = target: T3, Serine/threonine-protein kinase BRSK2 (Homo sapiens) (UniProt Q8IWQ3); experiment: Inhibition of human recombinant BRSK2 at 15 nM related to control ULK1
T3 sequence (whole entry): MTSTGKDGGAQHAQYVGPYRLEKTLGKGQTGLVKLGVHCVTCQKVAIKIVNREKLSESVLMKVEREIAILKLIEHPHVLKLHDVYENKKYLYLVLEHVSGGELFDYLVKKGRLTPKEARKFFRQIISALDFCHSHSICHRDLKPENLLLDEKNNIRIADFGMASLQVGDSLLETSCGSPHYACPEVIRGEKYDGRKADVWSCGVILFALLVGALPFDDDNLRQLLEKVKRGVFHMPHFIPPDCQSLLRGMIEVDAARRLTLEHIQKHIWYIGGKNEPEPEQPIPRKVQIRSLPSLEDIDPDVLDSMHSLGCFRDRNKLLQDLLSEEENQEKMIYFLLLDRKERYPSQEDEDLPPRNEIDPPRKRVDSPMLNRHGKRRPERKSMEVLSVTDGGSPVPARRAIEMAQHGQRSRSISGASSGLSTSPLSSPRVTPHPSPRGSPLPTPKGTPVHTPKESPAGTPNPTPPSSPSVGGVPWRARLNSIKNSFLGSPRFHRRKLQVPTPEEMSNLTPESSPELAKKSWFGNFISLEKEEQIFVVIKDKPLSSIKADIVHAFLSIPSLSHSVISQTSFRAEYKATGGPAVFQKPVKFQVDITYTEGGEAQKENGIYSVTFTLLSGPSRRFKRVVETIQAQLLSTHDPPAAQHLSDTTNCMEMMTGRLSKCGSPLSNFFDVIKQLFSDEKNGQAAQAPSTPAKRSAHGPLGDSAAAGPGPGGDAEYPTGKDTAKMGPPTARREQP
Outline: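 Recombinant human kinase panel (327 kinases) run as radiometric activity assays, each kinase in duplicate at one compound concentration. Activity remaining expressed relative to vehicle control; percent inhibition taken as 100% minus % activity remaining.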

[6] = target: Serine/threonine-protein kinase mTOR (Homo sapiens) (UniProt P42345); experiment: Inhibition of human recombinant FRAP at 15 nM in presence of ATP by radiometric assay relative to control
[7] = target: STE20-like serine/threonine-protein kinase (Homo sapiens) (UniProt Q9H2G2); experiment: Inhibition of human recombinant SLK at 500 nM related to control ULK1
STE20-like serine/threonine-protein kinase (Homo sapiens), sequence (Q9H2G2 whole entry, looked up): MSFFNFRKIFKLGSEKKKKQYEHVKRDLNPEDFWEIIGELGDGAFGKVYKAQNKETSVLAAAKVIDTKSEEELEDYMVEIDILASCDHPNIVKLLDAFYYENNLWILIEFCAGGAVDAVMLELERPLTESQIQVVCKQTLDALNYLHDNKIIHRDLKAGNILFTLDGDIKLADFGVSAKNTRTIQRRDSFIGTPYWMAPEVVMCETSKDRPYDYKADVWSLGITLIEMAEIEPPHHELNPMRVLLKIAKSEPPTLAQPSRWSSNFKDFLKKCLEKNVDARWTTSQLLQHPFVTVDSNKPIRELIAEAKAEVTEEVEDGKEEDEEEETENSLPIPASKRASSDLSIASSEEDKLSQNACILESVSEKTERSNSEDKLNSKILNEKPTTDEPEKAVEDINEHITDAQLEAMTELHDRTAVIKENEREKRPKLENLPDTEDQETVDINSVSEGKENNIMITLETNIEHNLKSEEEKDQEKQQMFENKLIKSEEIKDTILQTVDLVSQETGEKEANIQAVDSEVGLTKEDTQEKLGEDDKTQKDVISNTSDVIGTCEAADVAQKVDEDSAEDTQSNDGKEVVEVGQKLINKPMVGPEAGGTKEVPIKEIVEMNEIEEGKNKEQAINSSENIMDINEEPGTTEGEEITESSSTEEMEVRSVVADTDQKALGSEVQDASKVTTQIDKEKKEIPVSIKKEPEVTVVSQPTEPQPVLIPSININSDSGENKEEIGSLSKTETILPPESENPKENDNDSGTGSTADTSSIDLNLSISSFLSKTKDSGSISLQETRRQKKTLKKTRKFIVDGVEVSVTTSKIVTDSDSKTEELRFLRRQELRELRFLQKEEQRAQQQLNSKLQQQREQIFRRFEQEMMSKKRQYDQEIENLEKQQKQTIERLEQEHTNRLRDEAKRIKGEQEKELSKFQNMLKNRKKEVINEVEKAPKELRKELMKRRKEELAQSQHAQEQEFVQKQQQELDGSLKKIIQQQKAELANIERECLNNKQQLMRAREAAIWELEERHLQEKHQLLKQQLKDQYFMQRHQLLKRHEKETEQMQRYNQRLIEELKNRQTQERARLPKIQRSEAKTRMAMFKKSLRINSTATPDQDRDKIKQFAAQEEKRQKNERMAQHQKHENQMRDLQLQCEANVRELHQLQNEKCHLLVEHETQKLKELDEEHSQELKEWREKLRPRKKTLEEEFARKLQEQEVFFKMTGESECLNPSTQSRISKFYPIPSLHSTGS

Mitogen-activated protein kinase 1 (Homo sapiens), sequence (P28482 whole entry): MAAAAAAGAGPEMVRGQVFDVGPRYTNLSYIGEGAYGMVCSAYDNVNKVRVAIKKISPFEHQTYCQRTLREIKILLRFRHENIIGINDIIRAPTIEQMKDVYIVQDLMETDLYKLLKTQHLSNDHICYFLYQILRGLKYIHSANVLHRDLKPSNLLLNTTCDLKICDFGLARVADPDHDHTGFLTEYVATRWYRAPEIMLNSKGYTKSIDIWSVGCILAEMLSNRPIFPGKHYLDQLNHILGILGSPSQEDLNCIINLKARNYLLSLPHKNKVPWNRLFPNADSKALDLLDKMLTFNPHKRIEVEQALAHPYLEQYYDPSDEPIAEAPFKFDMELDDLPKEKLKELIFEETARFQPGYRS
MAP kinase-activated protein kinase 3 (Homo sapiens), sequence (Q16644 whole entry, looked up): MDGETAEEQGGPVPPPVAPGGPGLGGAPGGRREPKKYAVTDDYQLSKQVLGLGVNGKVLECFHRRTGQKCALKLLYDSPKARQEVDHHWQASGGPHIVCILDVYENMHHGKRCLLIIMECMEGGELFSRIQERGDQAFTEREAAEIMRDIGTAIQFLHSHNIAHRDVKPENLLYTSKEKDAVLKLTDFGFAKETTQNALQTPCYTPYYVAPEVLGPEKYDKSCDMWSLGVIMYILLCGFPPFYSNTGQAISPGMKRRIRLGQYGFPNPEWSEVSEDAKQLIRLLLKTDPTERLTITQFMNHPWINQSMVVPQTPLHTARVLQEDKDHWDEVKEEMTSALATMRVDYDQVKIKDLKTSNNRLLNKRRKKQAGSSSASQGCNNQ

SMILES | fold change (FC) [1] | inhibition [2] | inhibition [3] | fold change (FC) [4] | fold change (FC) [5] | inhibition [6] | fold change (FC) [7]
CC(C)[C@H](NC(=O)c1cc(-c2cnn3cc(-c4ccc(OCCN5CCCCC5)cc4)cnc23)cs1)C(F)(F)F | 0 | 0% | 16% | 0 | 0.28 | 0% | 
CNC(=O)c1ccccc1Oc1nc(Nc2cc(OC)c(OC)c(OC)c2)ncc1Br |  |  |  |  |  |  | 0.2

From ChEMBL document CHEMBL5653631, “A Potent and Selective ULK1 Inhibitor Suppresses Autophagy and Sensitizes Cancer Cells to Nutrient Stress” (iScience, 2018)
